Published values gathered from unrelated publications.
Protocols differ between the studies behind these lines.
Target: Sodium-dependent noradrenaline transporter (SLC6A2, Homo sapiens, UniProt P23975)

C[C@H](N)Cn1ncc2ccc3c(c21)CCCO3  Ki (ligand displacement; radioligand): > 100000 nM
C[C@@H](NC(=O)[C@@H](N)Cc1ccc(O)cc1)C(=O)NCC(=O)N[C@@H](Cc1ccccc1)C(=O)N(C)CCC[C@@]1(c2ccc(F)cc2)OCc2cc(C#N)ccc21  Ki (ligand displacement; radioligand): 750 nM
CNC(C)(C)C(=O)c1ccccc1  EC50 (calcium signal; agonist; fluorescence): 153 nM
CNc1nc(C#Cc2ccc(Cl)s2)nc2c1ncn2[C@@H]1O[C@H](C(=O)OC)[C@@H](O)[C@H]1O  Ki (ligand displacement; radioligand; cell membranes): > 10000 nM
C=CCN1CC[C@]23c4c5ccc(O)c4O[C@H]2C(=O)CC[C@]3(O)[C@H]1C5  Ki (ligand displacement; radioligand): > 7100 nM
CCCC[C@@H](NC(=O)[C@@H](N)Cc1ccc(O)cc1)C(=O)NCC(=O)N[C@@H](Cc1ccc(F)cc1)C(=O)N(C)CCC[C@@]1(c2ccc(F)cc2)OCc2cc(C#N)ccc21  Ki (ligand displacement; radioligand): 2400 nM
CNc1nc(C#Cc2ccc(Br)s2)nc2c1ncn2[C@H]1[C@H](O)[C@H](O)[C@]2(C(=O)OC)C[C@H]12  Ki (ligand displacement; radioligand; cell membranes): > 10000 nM
COc1cc(C(=O)N2CC[C@@H](O)[C@@H](N)C2)cc2nc(-c3cc4ccccc4n3CC3CC3)n(C)c12  IC50 (transporter uptake; inhibitor): 20000 nM
CN[C@@H](C)C(=O)c1ccccc1  EC50 (calcium signal; agonist; fluorescence): 121 nM
